OX1R antag-1 – blocks the human orexin 1 receptor; inhibition, % at 6.6 µM; OX1R-expressing cells, FRET antagonist read-out; AID 485270; hit rate 1.8% among 330,000; O43613; in the data active = inhibition mostly above about 38%, no sharp cut-off; inactive = mostly below about 40%;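 also: 0% = agonist challenge alone and 100% = reference antagonist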
Target sequence (O43613 whole entry, looked up): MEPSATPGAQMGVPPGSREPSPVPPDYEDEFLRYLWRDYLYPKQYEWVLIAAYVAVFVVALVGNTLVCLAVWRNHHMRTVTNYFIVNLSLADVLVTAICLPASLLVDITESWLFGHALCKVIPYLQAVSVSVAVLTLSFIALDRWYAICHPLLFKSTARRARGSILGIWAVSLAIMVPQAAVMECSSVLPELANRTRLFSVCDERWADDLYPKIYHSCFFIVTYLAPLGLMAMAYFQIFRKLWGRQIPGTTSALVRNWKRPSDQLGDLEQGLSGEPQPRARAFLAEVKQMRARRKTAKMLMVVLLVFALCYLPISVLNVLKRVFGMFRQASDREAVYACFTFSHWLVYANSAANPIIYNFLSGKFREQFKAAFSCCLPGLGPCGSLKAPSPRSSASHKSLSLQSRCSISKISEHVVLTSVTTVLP
CHO parental Ca – counter-screen: ATP calcium response change in parental CHO cells. parental CHO-K1, ATP-induced calcium, Fluo-8 fluorescence. inhibition, % at 5.6 µM. hit rate 0.63% among 330,000. AID 463079;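 active = inhibition above that plate's mean sample inhibition plus 3 SD, cut at about 26% in these data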;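 also: 0% = ATP-challenged DMSO wells and 100% = DMSO wells without ATP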
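test system = CHO parental line | reagent = ATP stimulus | measured by = intracellular calcium via Fluo-8 no-wash fluorescent dye | control set = ATP and no-ATP DMSO wells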
TAAR1 antag – antagonists of human TAAR1 | inhibition, % at 3 µM | hit rate 1.5% among 360,000 | CHO RD-HGA16 TAAR1, Fluo-8 calcium fluorescence, antagonist | Q96RJ0;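 active = inhibition above a per-plate cutoff, the mean inhibition of test compounds on that plate plus 3 SD, cut at about 49% in these data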;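 also: 0% = DMSO plus EC80 beta-PEA response and 100% = DMSO alone without agonist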
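Material: RD-HGA16 CHO cells with stable hTAAR1 and Gα16; Dosing: single nominal final test compound concentration of 3 µM; Schedule: seeding 17-24 h prior, 75-min 37 °C, 30-min RT dye loading; Detection: kinetic Fluo-8 calcium fluorescence measurement; Measure: % inhibition from peak post-agonist over basal fluorescence ratio; Benchmarks: vehicle and agonist controls.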
TAAR1 agonist – human TAAR1 agonism. Q96RJ0. AID 624467. activation, % at 3 µM. hit rate 0.99% among 360,000. CHO RD-HGA16 TAAR1, Fluo-8 calcium fluorescence; vehicle wells 0%, saturating PEA agonist 100%;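 active = activation above the mean activation of all test compounds in the run plus 3 SD, cut at about 38% in these data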
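System: CHO-derived RD-HGA16 cells with stable Gα16 and human TAAR1. Times: 17-24 h plating, Fluo-8 75 min 37 °C, 30 min RT. Measured by: calcium-sensitive Fluo-8 signal, excitation 470-495, emission 515-575 nm. Read-out basis: % activation relative to PEA EC100 response. Control set: DMSO and PEA EC100. Repeats: no replicates (n 1).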
OX1R antag-2 – human HCRTR1 antagonism; inhibition, % at 5 µM; hit rate 0.43% among 330,000; CHO/OX1R cells, Fluo-8 calcium fluorescence, orexin A;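 active = inhibition above its plate's threshold, mean inhibition of all tested compounds on the plate plus 3 SD, cut at about 37% in these data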;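 also: 0% = orexin A challenge wells and 100% = SB-334867-A antagonist wells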
GalR3 antagonist – human GalR3 antagonism; O60755; HEK293 GalR3-CNG cAMP membrane potential fluorescence; galR3 body fused to GalR1 C-terminus; inhibition, % at 3 µM; hit rate 0.44% among 360,000; AID 651719;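 active = inhibition above the screen-wide average plus 3 SD, cut at about 13% in these data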;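 also: forskolin and galanin both at EC90 stimulate the cells; cAMP rise reported by CNG channel membrane potential dye signal; 0% = forskolin plus galanin with DMSO and 100% = forskolin alone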
Starred values were filed as active, the others as inactive; / = no result given. Sampled rows, rich in hits. Any-hit rate of the full collection: about 4.3%.

SMILES	OX1R antag-1	CHO parental Ca	TAAR1 antag	TAAR1 agonist	OX1R antag-2	GalR3 antagonist
O=C(NCc1ccccc1)C1c2ccccc2OCC(=O)N1Cc1ccco1 (stereo not drawn)	/	/	2	0	/	-3
CCSC1=C(C#N)C(c2ccccc2Cl)CC(=O)N1 (stereo not drawn)	30	-12	8	13	2	0
Cc1ccc(CS(=O)Cc2ccc(C(=O)N3CCN(c4cccc(C)c4C)CC3)o2)cc1 (stereo not drawn)	/	/	6	4	/	-6
O=C(Nc1ccccc1Cl)c1ccccc1CC(O)(c1ccccc1)c1ccccc1	/	/	54*	2	/	-7
S=c1nc2ccccc2c2nc(-c3ccccc3Cl)[nH]n12	57*	-7	-15	0	-6	-4
Cc1noc(/C=C/c2ccccn2)c1[N+](=O)[O-]	63*	-3	-7	2	-30	10
COC(=O)/C(C#N)=C1/C=Cc2ccccc2N1C	60*	-4	-10	9	-34	-1
Cc1ccccc1CS(=O)(=O)c1nnc([C@H](CC(C)C)NC(=O)OC(C)(C)C)o1	12	43*	17	3	10	-3
CCOC(=O)N/N=C\c1ccc([N+](=O)[O-])s1	52*	-4	-3	1	-4	-7
O=C(N[C@H](C(=O)N1CCC[C@H]1C(=O)NC1CCCC1)c1ccccc1)C1CC1	/	/	-4	1	/	-7
O=C1N[C@@H](Cc2c[nH]c3ccccc23)COC(=O)[C@H](Cc2ccc(F)cc2)C/C=C\C[C@@H]1CC(=O)N(CCO)Cc1ccccc1	1	-10	34	6	9	-3
Cc1cc(NC(=O)C(C)SCC(=O)OCC(=O)Nc2c(C)cccc2C(C)C)no1 (stereo not drawn)	2	-26	11	0	17	-6
Cc1cc(/C=C2\SC(=S)NC2=O)c(C)n1C	15	-3	12	5	-3	-4
C[C@@H]1CN([C@@H](C)CO)C(=O)CCCn2nncc2CO[C@H]1CN(C)C(=O)Nc1ccc(F)cc1	/	/	-11	1	/	-2
CC1(C)N=C(N)N=C(N)N1c1ccccc1	-5	25	-3	9	-9	-2
CCN(CC)S(=O)(=O)c1ccc(NC(=O)CCNC(=O)c2ccccc2)cc1	/	/	9	0	/	-10
Oc1ccc(Br)cc1-c1cc(-c2ccc(Cl)cc2)n[nH]1	24	50*	22	8	24	-5
COc1cc(CNC2CCCCCC2)cc(OC)c1OC	10	-20	-2	8	-13	-5
COc1ccc(CCNC(=O)C(=O)NCC2OCCN2S(=O)(=O)c2cc(F)ccc2F)cc1 (stereo not drawn)	9	-1	55*	15	-11	/
COc1ccc(C/C(N)=N/OC(=O)C(c2ccccc2)c2ccccc2)cc1OC	21	-9	2	14	54*	-7
COc1ccc(S(=O)(=O)NC(=O)C2(C)CCN2C(=O)C2(c3ccc(Cl)cc3)CCC2)cc1 (stereo not drawn)	/	/	1	0	/	-7
Oc1cc(NCCc2cccnc2)cc2cccnc12	66*	-14	7	6	-26	-5
COCCNC(=O)C(c1ccc(C)cc1)N(Cc1ccco1)C(=O)CCC(=O)Nc1ccccn1 (stereo not drawn)	56*	-3	-23	0	3	-7
COc1cccc2c(=O)ccoc12	13	-5	-4	18	-22	-3
CN(C)CCN1C(=O)c2cccc3cc([N+](=O)[O-])cc(c23)C1=O	/	/	-16	1	/	-7
SMILES	OX1R antag-1	CHO parental Ca	TAAR1 antag	TAAR1 agonist	OX1R antag-2	GalR3 antagonist
COC(=O)c1c(-c2ccc(OC)cc2)c2c(c3c4cc(F)ccc4n(S(=O)(=O)c4ccc(C)cc4)c13)C(=O)N(C)C2	/	/	-13	-1	/	-6
COc1ccc(CC(N)c2csc(NC(=O)C(c3ccccc3)c3ccccc3)n2)cc1 (stereo not drawn)	/	/	23	47*	/	-8
COc1ccc(CCC(=O)NNC(=O)c2ccccn2)cc1OC	/	/	-19	1	/	-3
O=[N+]([O-])c1ccccc1Nc1nc(-c2cccnc2)cs1	60*	-17	4	4	0	-2
CCOC(=O)CSc1nc2ccc(NC(=O)CSc3nnnn3Cc3ccccc3)cc2s1	12	5	53*	11	7	-11
COc1ccc(-c2nn(-c3ccccc3)cc2C(=O)N2CCN(S(=O)(=O)c3ccccc3C#N)CC2)cc1	19	-28	50*	4	-33	6
COc1ccc(NS(=O)(=O)c2ccc(S(=O)(=O)N3CCCC3)cc2)cc1	17	40*	19	30	14	-6
COC(=O)C(C)NC(=O)C12CC3CC(C1)CC(c1ccc(C)cc1)(C3)C2 (stereo not drawn)	1	-6	-19	4	-30	-9
COc1cccc(-c2nc(CS(=O)(=O)CC(=O)Nc3ccccc3Cl)c(C)o2)c1	51*	-19	-1	1	5	1
Nc1sccc1C(=O)NCc1ccccc1	/	/	-10	18	/	-7
O=C(CCNS(=O)(=O)c1cccc2nsnc12)NC1CCCc2ccccc21 (stereo not drawn)	58	-25	-6	2	-28	-2
CCOc1ccccc1NC(C)C(=O)Nc1cc(C(F)(F)F)ccc1N1CCOCC1 (stereo not drawn)	20	-24	9	2	-41	-9
COc1ccccc1C(=O)N1CCN(C(=O)[C@@H](Cc2ccccc2)NC(=O)[C@H]2O[C@@H](n3cnc(C(N)=O)n3)[C@H](O)[C@@H]2O)CC1	/	/	-19	1	/	-6
CC(=O)N(C)C1=C(N2CCOCC2)C(=O)c2ccccc2C1=O	73*	-4	/	/	8	/
CC(O)(c1ccccc1)c1nc(-c2ccc(S(C)(=O)=O)cc2)cs1 (stereo not drawn)	/	/	16	1	/	-6
O=[N+]([O-])c1cnccc1Nc1ccccc1	58*	-2	-12	0	-7	-6
C=CCN1CCc2c(cc(O)c(O)c2Cl)C(c2ccccc2)C1 (stereo not drawn)	11	-24	-24	-2	-30	/
COc1ccc(CN2C(=O)C(CC(=O)NCCc3ccccn3)CC(C(=O)N3CCOCC3)=C2C)cc1 (stereo not drawn)	/	/	-9	2	/	2
Cc1cccc(-c2ccc3[nH]c4c(c3c2)CCN2C[C@@H]([C@H](C)OC(=O)Nc3ccccc3C)[C@@H](N(C)C(=O)Nc3ccccc3C)C[C@@H]42)c1	/	/	5	4	/	-5
CC1CC(C)C[N+](=C2C=C(N3CCCC3)CC(C)(C)C2)C1 (stereo not drawn)	/	/	8	5	/	28*

Screens: PubChem BioAssay, The Scripps Research Institute Molecular Screening Center
